≈ marks a conversion by molar mass, not a printed value.
What was measured:
[1] = AUC (0 to 24 hrs) in Candida albicans infected neutropenic ICR Swiss mouse at 5 mg/kg, ip; assay type: ADME, organism-based; parameters: time < 24 hr, dose 5 mg/kg, route intraperitoneal; conditions: plasma
Procedure, shortened: (§1)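 Neutropenic female ICR Swiss mice (cyclophosphamide sc at 150 mg/kg on day −4, 100 mg/kg on day −1 and day +2) infected iv via tail vein with Candida; single ip doses of 5, 20 or 80 mg/kg. Serum drawn from 3 mice per time point at eight time points and assayed by microbiologic assay (C. albicans K1) or […]. Noncompartmental analysis; AUC by trapezoidal rule.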

Mus musculus = assay: Protein binding in Candida albicans infected neutropenic ICR Swiss mouse at 80 mg/kg, ip; assay type: ADME, organism-based; parameters: dose 80 mg/kg, route intraperitoneal; conditions: in vivo
Candida albicans [2] = assay: Fungistatic activity against Candida albicans infected in neutropenic ICR Swiss mouse after 24 hrs; assay type: functional
Procedure, shortened: (§2)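 Female ICR Swiss mice, neutropenic via cyclophosphamide s.c. (150 mg/kg day −4, 100 mg/kg day −1 and day +2), infected by tail-vein injection of clinical isolates 2 h before therapy. Intraperitoneal dosing every 24 h for 4 days, 4–6 dose levels from 0.078 to 160 mg/kg, 3 mice per regimen. Kidney CFU counted at 96 h. Sigmoid dose-effect fit gives static dose and 1 log kill dose relative to burden at start of therapy.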

Nakaseomyces glabratus [3] = assay: Fungistatic activity against Candida glabrata infected in neutropenic ICR Swiss mouse after 24 hrs; assay type: functional; procedure, shortened: as §2
Candida parapsilosis [4] = assay: Fungistatic activity against Candida parapsilosis infected in neutropenic ICR Swiss mouse after 24 hrs; assay type: functional; procedure, shortened: as §2
Candida albicans [5] = assay: Antifungal activity against Candida albicans infected in ICR Swiss mouse assessed as log reduction in bacterial count […]; assay type: functional; procedure, shortened: as §2
Nakaseomyces glabratus [6] = assay: Antifungal activity against Candida glabrata infected in neutropenic ICR Swiss mouse assessed log reduction in bacterial count […]; assay type: functional; procedure, shortened: as §2
Candida parapsilosis [7] = assay: Antifungal activity against Candida parapsilosis infected in ICR Swiss mouse assessed log reduction in bacterial count […]; assay type: functional; procedure, shortened: as §2
Candida albicans [8] = assay: Antifungal activity against Candida albicans infected in ICR Swiss mouse; assay type: functional; procedure, shortened: as §2
Nakaseomyces glabratus [9] = assay: Antifungal activity against Candida glabrata infected in ICR Swiss mouse; assay type: functional; procedure, shortened: as §2
Candida parapsilosis [10] = assay: Antifungal activity against Candida parapsilosis infected in ICR Swiss mouse; assay type: functional; procedure, shortened: as §2
Candida albicans [11] = assay: Antifungal activity against Candida albicans 98-17 after 24 hrs; assay type: functional; conditions: 98-17, 24 h
Procedure, shortened: (§3)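 MICs by CLSI M27-A3 broth dilution in RPMI 1640, inoculum 0.5 × 10³ to 2.5 × 10³ cells/ml, 35°C. Read visually at 24 h as the lowest concentration giving ≥50% growth reduction versus control. Run on three occasions in duplicate and reported as the mean. C. krusei ATCC 6258 and C. parapsilosis ATCC 22019 served as QC strains.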

Candida albicans [12] = assay: Antifungal activity against Candida albicans 98-210 after 24 hrs; assay type: functional; conditions: 98-210, 24 h
Procedure, shortened: (§4)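 Broth microdilution per CLSI M27-A3 in RPMI 1640; inoculum 0.5 × 10³ to 2.5 × 10³ cells/ml, 35°C. […] Three separate occasions in duplicate, mean reported; C. krusei ATCC 6258 and C. parapsilosis ATCC 22019 as daily QC.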

Candida albicans [13] = assay: Antifungal activity against Candida albicans 580 after 24 hrs; assay type: functional; conditions: Candida albicans, 580, 24 h; procedure, shortened: as §4
Candida albicans [14] = assay: Antifungal activity against Candida albicans 98-234 after 24 hrs; assay type: functional; conditions: 98-234, 24 h; procedure, shortened: as §3
Candida albicans [15] = assay: Antifungal activity against Candida albicans K1 after 24 hrs; assay type: functional; conditions: K1, 24 h; procedure, shortened: as §4
Candida albicans [16] = assay: Antifungal activity against Candida albicans 570 after 24 hrs; assay type: functional; conditions: Candida albicans, 570, 24 h; procedure, shortened: as §3
Nakaseomyces glabratus [17] = assay: Antifungal activity against Candida glabrata 5592 after 24 hrs; assay type: functional; conditions: Nakaseomyces glabratus, 5592, 24 h; procedure, shortened: as §4
Nakaseomyces glabratus [18] = assay: Antifungal activity against Candida glabrata 513 after 24 hrs; assay type: functional; conditions: Nakaseomyces glabratus, 513, 24 h; procedure, shortened: as §4
Nakaseomyces glabratus [19] = assay: Antifungal activity against Candida glabrata 33609 after 24 hrs; assay type: functional; conditions: Nakaseomyces glabratus, 33609, 24 h; procedure, shortened: as §4
Nakaseomyces glabratus [20] = assay: Antifungal activity against Candida glabrata 32930 after 24 hrs; assay type: functional; conditions: Nakaseomyces glabratus, 32930, 24 h; procedure, shortened: as §4
Nakaseomyces glabratus [21] = assay: Antifungal activity against Candida glabrata 33616 after 24 hrs; assay type: functional; conditions: Nakaseomyces glabratus, 33616, 24 h; procedure, shortened: as §3
Nakaseomyces glabratus [22] = assay: Antifungal activity against Candida glabrata 35315 after 24 hrs; assay type: functional; conditions: Nakaseomyces glabratus, 35315, 24 h; procedure, shortened: as §3
Nakaseomyces glabratus [23] = assay: Antifungal activity against Candida glabrata 5376 after 24 hrs; assay type: functional; conditions: Nakaseomyces glabratus, 5376, 24 h; procedure, shortened: as §4
Nakaseomyces glabratus [24] = assay: Antifungal activity against Candida glabrata 34341 after 24 hrs; assay type: functional; conditions: Nakaseomyces glabratus, 34341, 24 h; procedure, shortened: as §3
Candida metapsilosis = assay: Antifungal activity against Candida metapsilosis 20463.02 after 24 hrs; assay type: functional; conditions: Lodderomyces metapsilosis, 20463.02, 24 h; procedure, shortened: as §3
Candida parapsilosis [25] = assay: Antifungal activity against Candida parapsilosis 20450.096 after 24 hrs; assay type: functional; conditions: Lodderomyces parapsilosis, 20450.096, 24 h; procedure, shortened: as §3
Candida parapsilosis [26] = assay: Antifungal activity against Candida parapsilosis 20477.078 after 24 hrs; assay type: functional; conditions: Lodderomyces parapsilosis, 20477.078, 24 h; procedure, shortened: as §3
Candida parapsilosis [27] = assay: Antifungal activity against Candida parapsilosis 20385.079 after 24 hrs; assay type: functional; conditions: Lodderomyces parapsilosis, 20385.079, 24 h; procedure, shortened: as §3
Candida parapsilosis [28] = assay: Antifungal activity against Candida parapsilosis 20477.048 after 24 hrs; assay type: functional; conditions: Lodderomyces parapsilosis, 20477.048, 24 h; procedure, shortened: as §3
Candida parapsilosis [29] = assay: Antifungal activity against Candida parapsilosis 20423.072 after 24 hrs; assay type: functional; conditions: Lodderomyces parapsilosis, 20423.072, 24 h; procedure, shortened: as §3
Candida parapsilosis [30] = assay: Antifungal activity against Candida parapsilosis 20423.078 after 24 hrs; assay type: functional; conditions: Lodderomyces parapsilosis, 20423.078, 24 h; procedure, shortened: as §3
Candida parapsilosis [31] = assay: Antifungal activity against Candida parapsilosis 20562.03 after 24 hrs; assay type: functional; conditions: Lodderomyces parapsilosis, 20562.03, 24 h; procedure, shortened: as §3
Candida parapsilosis [32] = assay: Antifungal activity against Candida parapsilosis 20553.009 after 24 hrs; assay type: functional; conditions: Lodderomyces parapsilosis, 20553.009, 24 h; procedure, shortened: as §3
Candida parapsilosis [33] = assay: Antifungal activity against Candida parapsilosis 20489.085 after 24 hrs; assay type: functional; conditions: Lodderomyces parapsilosis, 20489.085, 24 h; procedure, shortened: as §4
Candida parapsilosis [34] = assay: Antifungal activity against Candida parapsilosis 20511.092 after 24 hrs; assay type: functional; conditions: Lodderomyces parapsilosis, 20511.092, 24 h; procedure, shortened: as §3
Candida parapsilosis [35] = assay: Antifungal activity against Candida parapsilosis 20557.012 after 24 hrs; assay type: functional; conditions: Lodderomyces parapsilosis, 20557.012, 24 h; procedure, shortened: as §3
Candida orthopsilosis = assay: Antifungal activity against Candida orthopsilosis 20577.055 after 24 hrs; assay type: functional; conditions: Lodderomyces orthopsilosis, 20577.055, 24 h; procedure, shortened: as §3
Candida parapsilosis [36] = assay: Antifungal activity against Candida parapsilosis 20519.069 after 24 hrs; assay type: functional; conditions: Lodderomyces parapsilosis, 20519.069, 24 h; procedure, shortened: as §3
Candida parapsilosis [37] = assay: Antifungal activity against Candida parapsilosis 20435.057 after 24 hrs; assay type: functional; conditions: Lodderomyces parapsilosis, 20435.057, 24 h; procedure, shortened: as §3
[38] = Cmax in Candida albicans infected neutropenic ICR Swiss mouse at 80 mg/kg, ip; assay type: ADME, organism-based; parameters: dose 80 mg/kg, route intraperitoneal; conditions: ICR Swiss, in vivo; procedure, shortened: as §1
[39] = Cmax in Candida albicans infected neutropenic ICR Swiss mouse at 20 mg/kg, ip; assay type: ADME, organism-based; parameters: dose 20 mg/kg, route intraperitoneal; conditions: ICR Swiss, in vivo; procedure, shortened: as §1
[40] = Cmax in Candida albicans infected neutropenic ICR Swiss mouse at 5 mg/kg, ip; assay type: ADME, organism-based; parameters: dose 5 mg/kg, route intraperitoneal; conditions: ICR Swiss, in vivo; procedure, shortened: as §1
[41] = AUC (0 to 24 hrs) in Candida albicans infected neutropenic ICR Swiss mouse at 80 mg/kg, ip; assay type: ADME, organism-based; parameters: time < 24 hr, dose 80 mg/kg, route intraperitoneal; conditions: plasma; procedure, shortened: as §1
[42] = AUC (0 to 24 hrs) in Candida albicans infected neutropenic ICR Swiss mouse at 20 mg/kg, ip; assay type: ADME, organism-based; parameters: time < 24 hr, dose 20 mg/kg, route intraperitoneal; conditions: plasma; procedure, shortened: as §1

Work on `CC[C@H](C)C[C@H](C)CCCCCCCCC(=O)N[C@H]1C[C@@H](O)[C@@H](NCCN)NC(=O)[C@@H]2[C@@H](O)CCN2C(=O)[C@H]([C@H](O)CCN)NC(=O)[C@H]([C@H](O)[C@@H](O)c2ccc(O)cc2)NC(=O)[C@@H]2C[C@@H](O)CN2C(=O)[C@H]([C@@H](C)O)NC1=O` [CASPOFUNGIN] yielded an AUC(0-t) at 24 h [1] of 164 µg·h/mL, an Activity (Mus musculus) of 97% and an Activity (Candida albicans [2]) of 0.72 mg/kg. For the same compound, the Activity (Nakaseomyces glabratus [3]) was 0.33 mg/kg, the Activity (Candida parapsilosis [4]) was 3.56 mg/kg and the Activity (Candida albicans [5]) was 2.91 mg/kg. It also gave an Activity (Nakaseomyces glabratus [6]) of 1.16 mg/kg, an Activity (Candida parapsilosis [7]) of 9.84 mg/kg and an Emax (Candida albicans [8]) of 4.1 log10 CFU/kidneys. For the same compound, the ED50 (Candida albicans [8]; Candida albicans) was 8 mg/kg, the Emax (Nakaseomyces glabratus [9]) was 7 log10 CFU/kidneys and the ED50 (Nakaseomyces glabratus [9]; Nakaseomyces glabratus) was 6.9 mg/kg. It also gave an Emax (Candida parapsilosis [10]) of 5.5 log10 CFU/kidneys, an ED50 (Candida parapsilosis [10]; Lodderomyces parapsilosis) of 10.4 mg/kg and an MIC (Candida albicans [11]) of 0.12 µg/mL (≈ 0.11 µM). It also gave an MIC (Candida albicans [12]) of 0.02 µg/mL (≈ 0.0183 µM), an MIC (Candida albicans [13]) of 0.03 µg/mL (≈ 0.0274 µM) and an MIC (Candida albicans [14]) of 0.03 µg/mL (≈ 0.0274 µM). It also gave an MIC (Candida albicans [15]) of 0.03 µg/mL (≈ 0.0274 µM), an MIC (Candida albicans [16]) of 0.12 µg/mL (≈ 0.11 µM) and an MIC (Nakaseomyces glabratus [17]) of 0.03 µg/mL (≈ 0.0274 µM). It also gave an MIC (Nakaseomyces glabratus [18]) of 0.03 µg/mL (≈ 0.0274 µM), an MIC (Nakaseomyces glabratus [19]) of 0.03 µg/mL (≈ 0.0274 µM) and an MIC (Nakaseomyces glabratus [20]) of 0.03 µg/mL (≈ 0.0274 µM). For the same compound, the MIC (Nakaseomyces glabratus [21]) was 0.25 µg/mL (≈ 0.229 µM), the MIC (Nakaseomyces glabratus [22]) was 0.12 µg/mL (≈ 0.11 µM) and the MIC (Nakaseomyces glabratus [23]) was 0.03 µg/mL (≈ 0.0274 µM). The MIC (Nakaseomyces glabratus [24]) was 0.25 µg/mL (≈ 0.229 µM), the MIC (Candida metapsilosis) was 0.06 µg/mL (≈ 0.0549 µM) and the MIC (Candida parapsilosis [25]) was 0.5 µg/mL (≈ 0.457 µM). It also gave an MIC (Candida parapsilosis [26]) of 0.5 µg/mL (≈ 0.457 µM), an MIC (Candida parapsilosis [27]) of 0.5 µg/mL (≈ 0.457 µM) and an MIC (Candida parapsilosis [28]) of 4 µg/mL (≈ 3.66 µM). The MIC (Candida parapsilosis [29]) was 0.12 µg/mL (≈ 0.11 µM), the MIC (Candida parapsilosis [30]) was 0.25 µg/mL (≈ 0.229 µM) and the MIC (Candida parapsilosis [31]) was 0.25 µg/mL (≈ 0.229 µM). It also gave an MIC (Candida parapsilosis [32]) of 1 µg/mL (≈ 0.915 µM), an MIC (Candida parapsilosis [33]) of 0.25 µg/mL (≈ 0.229 µM) and an MIC (Candida parapsilosis [34]) of 0.06 µg/mL (≈ 0.0549 µM). For the same compound, the MIC (Candida parapsilosis [35]) was 0.12 µg/mL (≈ 0.11 µM), the MIC (Candida orthopsilosis) was 0.06 µg/mL (≈ 0.0549 µM) and the MIC (Candida parapsilosis [36]) was 1 µg/mL (≈ 0.915 µM). The MIC (Candida parapsilosis [37]) was 0.06 µg/mL (≈ 0.0549 µM), the Cmax [38] was 58000 ng/mL and the Cmax [39] was 26000 ng/mL. For the same compound, the Cmax [40] was 18000 ng/mL, the AUC(0-t) at 24 h [41] was 667 µg·h/mL and the AUC(0-t) at 24 h [42] was 345 µg·h/mL.
